# Assay outcomes as filed in PubChem BioAssay.
# Rows were chosen to be rich in hits. Some 3.8% of all compounds tested hit in one or more screens of this group.
# V-ATPase pHluor: regulators of yeast V-ATPase proton pumping, primary screen, pHLuorin cytosolic pH fluorescence; S. cerevisiae; response, % at 10 µM; actives 0.37% (n = 350,000); in the data active = response mostly above about 7.3%, no sharp cut-off; inactive = mostly below about 5.4%; note: actives read high
# MPTP inh: mitochondrial permeability transition pore inhibitors, primary screen, biochemical, isolated mouse mitochondria, absorbance | Ca2+ swelling absorbance, 30 min | inhibition, % at 10 µM | actives 1.4% (n = 360,000);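 active = inhibition of 50% or more, scaled per plate between neutral and stimulator controls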;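 note: 0% = DMSO wells given calcium and 100% = 1 mM EGTA wells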
# Exocytosis inh: LAMP-1 surface exposure blockers, TALL-104 cells – cell-based, flow cytometry, MLPCN library, primary screen. TALL-104 LAMP-1 surface exposure; cells stimulated with thapsigargin and PMA. inhibition, % at 10 µM. actives 0.66% (n = 360,000);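 active = inhibition above about 55%, limit read from the data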
# B2AR ag: beta2AR agonists driving receptor internalization, primary screen, cell-based, FAP fluorogen, flow cytometry; response, % (test concentration not listed); Am2.2-beta2AR cells; actives 0.43% (n = 340,000);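 active = response above a set limit, near 3 SD of response in nonfluorescent compounds, cut at about 42% in these data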
# Target sequence (P07550 whole entry, looked up): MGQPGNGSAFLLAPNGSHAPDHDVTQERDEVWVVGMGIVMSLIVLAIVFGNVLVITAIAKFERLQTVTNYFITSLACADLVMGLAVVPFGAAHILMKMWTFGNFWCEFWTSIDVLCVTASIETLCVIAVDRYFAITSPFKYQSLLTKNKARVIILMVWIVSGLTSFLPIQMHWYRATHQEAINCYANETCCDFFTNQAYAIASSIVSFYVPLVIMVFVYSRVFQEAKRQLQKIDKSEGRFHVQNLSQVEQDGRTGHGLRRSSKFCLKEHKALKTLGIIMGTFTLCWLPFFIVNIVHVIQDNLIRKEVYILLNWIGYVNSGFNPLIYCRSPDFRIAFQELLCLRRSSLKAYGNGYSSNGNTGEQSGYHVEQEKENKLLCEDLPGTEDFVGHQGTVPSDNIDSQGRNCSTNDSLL
# rCAG binder: binders of r(CAG) RNA repeats, primary screen, biochemical, fluorescence. r(CAG) RNA repeat, TO-PRO-1 dye displacement fluorescence. inhibition, % at 3 µM. actives 1.3% (n = 370,000). AID 651821, 2012;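 active = inhibition above the plate cutoff, the mean of all test compounds on that plate plus 3 SD, cut at about 35% in these data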;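 note: 0% = DMSO alone and 100% = 100 µM mitoxantrone as full dye displacement; higher means more dye released from RNA so lower well fluorescence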
# T cell modulator: modulators of CD8 T cell-vesicle binding, primary screen, mouse 2C CD8+ T cells, flow cytometry; 2C CD8+ T cell-vesicle binding; stronger effect = lower value; response (vesicle binding), % at 7 µM; actives 0.068% (n = 330,000); AID 2052, 2009;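 active = response, share of CD8 T cells binding vesicles, and their 90th percentile fluorescence all below set limits, cut at about 80% in these data, passing the limit was not always enough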;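 note: values below 100% mean blocked vesicle binding to the CD8+ T cells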
#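 System: murine 2C transgenic CD8+ T lymphocytes; also added: QL9-loaded Drosophila micro-vesicles; times: binding 1.5 h at 37 °C; measured by: flow cytometry, PE anti-B7-1 (FL2) versus Alexa647 anti-CD8 (FL8), PFA-fixed; control set: Peptide-free naked vesicles (low) and QL9 vesicles with 0.7% DMSO vehicle (high)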
# rCAG bind conf: small molecules binding CAG repeat RNA – biochemical, fluorescence, confirmation; AID 652065, 2013; r(CAG) RNA repeat, TO-PRO-1 dye displacement fluorescence; actives 70% (n = 4,300); shares compounds with rCAG binder; inhibition, % at 3 µM;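 active = inhibition above a per-plate cutoff, the mean inhibition of sample wells plus 3 SD, cut at about 35% in these data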;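 note: loss of TO-PRO-1 fluorescence as compound displaces dye from 1x1 AA loop RNA; 0% = DMSO only wells and 100% = 100 µM mitoxantrone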
# dCAG dye counter: displacement of TO-PRO-1 from CAG DNA duplex, counter-screen for rCAG RNA repeat binder project, biochemical, fluorescence, TO-PRO-1 dye, d(CAG) DNA oligo; d(CAG) DNA oligo TO-PRO-1 dye displacement; actives 94% (n = 4,300); AID 652068, 2013; shares compounds with rCAG binder; inhibition, % at 3 µM;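 active = inhibition above its plate's cutoff, the mean test-well inhibition plus 3 SD, cut at about 4.8% in these data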;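 note: 0% = DNA dye mix with DMSO and 100% = 100 µM mitoxantrone; hits displace the dye from DNA and so lower well fluorescence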
# * hit, by the source's call; i = inactive; . = not tested or not shown.
SMILES,V-ATPase pHluor,MPTP inh,Exocytosis inh,B2AR ag,rCAG binder,T cell modulator,rCAG bind conf,dCAG dye counter
O=C(N1CCOCC1)N1CCN(CC(O)COc2ccc3ccccc3c2)CC1 (stereo not drawn),-1.4,-1.2,0.2,0.2,-9.4,203.9,.,.
COc1cc(/C=C2\SC(=S)N(C(C(=O)O)c3ccccc3)C2=O)ccc1O (stereo not drawn),-2.4,7.5,-0.6,-3.4,43.3*,315.9,33.0,8.5*
O=S1(=O)CC(N2CCCC2)CN1 (stereo not drawn),.,.,.,.,1.6,.,.,.
O=[N+]([O-])c1ccc(Cl)c(S(=O)(=O)Nc2cccc(-c3ccc(N4CCCC4)nn3)c2)c1,-0.7,-1.1,-2.1,-4.6,47.1*,191.3,51.6*,18.4*
O=C(O)c1cc(-c2ccc3ccccc3c2)nc2ccc(F)cc12,0.6,-0.7,4.2,-35.6,37.5*,.,18.8,3.8
COc1ccc(C2c3c(-c4ccccc4O)n[nH]c3C(=O)N2CCc2ccc(OC)c(OC)c2)cc1 (stereo not drawn),2.8,7.2,0.9,3.1,8.0,190.8,.,.
O=C(NC(=S)Nc1ccc(S(=O)(=O)Nc2nccs2)cc1)c1cccnc1,0.6,1.7,3.0,-4.0,7.1,149.5,.,.
O=C(/C=C/c1ccco1)c1cccnc1,-1.4,-0.2,-0.8,0.1,36.1*,232.7,9.6,5.2*
O=c1oc2cc(O)c(Cl)cc2c2ccccc12,2.2,6.7,0.1,1.4,5.2,397.0,.,.
COC(=O)[C@]12C[C@H](CC(=O)N3CCCCC3)C(=O)N(Cc3ccco3)C1=C[C@H](C1CCCC1)O[C@@H]2C,.,.,.,.,-1.1,.,.,.
O=C(CN1C(=O)S/C(=C\c2cc(Cl)c(O)c(Cl)c2)C1=O)Nc1ccccc1,0.7,2.9,-13.8,14.5,48.2*,265.9,50.3*,16.2*
COc1ccc([C@@H]2CC=C(C(=O)O)[C@H](c3ccccc3F)N2S(=O)(=O)c2ccccc2C)cc1,-0.5,-1.5,2.9,-6.9,41.3*,652.9,40.6*,10.6*
Cc1ccc2c(c1)CCCN2S(=O)(=O)c1cccc(C(=O)Nc2ccccc2C(=O)O)c1,0.2,15.4,-24.2,7.1,83.5*,455.5,84.6*,63.0*
CO[C@H]1C=CO[C@@]2(C)Oc3c(C)c(O)c4c(O)c(c(C=NN5CCN(C)CC5)c(O)c4c3C2=O)NC(=O)C(C)=CC=C[C@H](C)[C@H](O)[C@@H](C)[C@@H](O)[C@@H](C)[C@H](OC(C)=O)[C@@H]1C,3.4,-1.8,-0.1,-2.2,77.5*,i,78.7*,48.9*
O=C(c1cccc(F)c1)n1ccc2ccc(-c3ccc4ccn(Cc5ccccc5)c4c3)cc21,.,.,.,.,9.1,.,.,.
CCN(CC)S(=O)(=O)c1cccc(C(=O)N/N=C/c2cccc(O)c2O)c1,-0.4,1.6,-13.2,16.9,37.4*,504.8,33.0,13.0*
COc1cc(NC(=O)c2ccc3c(SCC(=O)O)c4c(nc3c2)CCCC4)cc(OC)c1OC,1.1,-0.2,-0.2,-3.5,6.4,344.0,.,.
S=c1[nH]nc(-c2cc(-c3ccccc3)n[nH]2)n1N=Cc1c[nH]c2ccccc12,.,.,.,.,78.4*,.,65.7*,22.8*
O=C(/C=C/c1ccco1)NC(=S)Nc1cccc(-c2nc3ccccc3o2)c1,1.5,0.4,-0.6,4.8,35.0*,209.8,21.8,12.7*
CC1(C(=O)Nc2ccccc2)CCN1C(=O)Cc1ccc(-c2ccccc2)cc1 (stereo not drawn),.,8.5,-3.1,.,2.0,.,.,.
O=S1(=O)N[C@@H](Cc2ccccc2)COc2cccc(N3CCCC3)c21,.,.,.,.,2.4,.,.,.
COc1ccc(NC(=S)N(Cc2cccc(Br)c2)CC2CCC(C(=O)O)CC2)cc1 (stereo not drawn),-1.2,-0.6,-1.0,1.7,21.1,647.9,.,.
O=C(O)c1ccccc1-n1ncc2c1/C(=C/c1ccc(Cl)cc1)CC2,.,.,.,.,38.2*,571.3,34.2,10.6*
CC(C)C[C@H]1COc2cc(N3CCOCC3)ccc2S(=O)(=O)N1,.,.,.,.,5.1,.,.,.
Clc1ccc(Nc2ncnc3c2cnn3-c2ccccc2)cc1,-0.7,8.8,4.9,3.5,9.3,267.1,.,.
SMILES,V-ATPase pHluor,MPTP inh,Exocytosis inh,B2AR ag,rCAG binder,T cell modulator,rCAG bind conf,dCAG dye counter
O=C(Nc1ccc(S(=O)(=O)Nc2nccs2)cc1)C1CC(=O)N(c2ccc(Cl)cc2)C1 (stereo not drawn),-1.3,0.4,6.5,6.9,53.9*,259.0,41.1*,15.0*
O=C(CSc1nnc(-c2cccc(Cl)c2)n1Cc1ccco1)c1ccc(F)cc1,.,.,.,.,2.4,.,.,.
Cc1cccc(NC(=O)CSc2nnc(SCc3ccc(Cl)cc3)s2)c1,.,.,.,.,7.5,.,.,.
N#CC1=C(S)N(c2ccccc2)C2(CCCCC2)NC1=O,1.7,-1.0,21.2,3.3,0.0,497.9,.,.
Cc1cc(C)c2nc(NNC(=O)c3cc(=O)c4ccccc4o3)sc2c1,-2.3,1.4,1.8,3.0,72.9*,688.9,82.3*,48.6*
CC(C)(C)c1ccc(CC(=O)N2CCC2(C)C(=O)NS(=O)(=O)c2ccccc2Cl)cc1 (stereo not drawn),.,-0.2,1.8,.,40.6*,.,34.2,8.3*
CC1=C(C(=O)Nc2ccccc2)C(c2ccc(Cl)cc2)n2c(s/c(=C/c3cccc(OCC(=O)O)c3)c2=O)=N1 (stereo not drawn),0.3,1.4,-3.6,8.9,67.4*,583.7,87.4*,62.5*
Cc1sc2nc(CN3CCOCC3)nc(NS(=O)(=O)c3cc(Cl)ccc3Cl)c2c1C,5.7,2.2,5.3,11.9,53.3*,346.6,46.1*,10.4*
COc1ccc(N)c2c1C(=O)c1ccccc1C2=O,-3.9,10.6,2.5,2.3,26.4,227.0,.,.
O=C(NNC(=O)c1cc(-c2ccncc2)nc2ccccc12)Nc1ccc(F)cc1,-1.2,-1.2,2.1,8.1,11.1,387.3,.,.
S=c1[nH]nc(-c2ccco2)n1/N=C/C(Cl)=C/c1ccccc1,4.3,8.3,3.7,-0.5,57.9*,333.7,51.7*,18.5*
CCOC(=O)Cc1csc(NC(=O)c2cc(=O)c3ccccc3o2)n1,0.3,3.0,-1.8,4.3,4.5,849.6,.,.
COc1cc(-c2coc3c(C(=O)NCc4ccc(N(C)C)cc4)cccc23)ccc1O,.,0.4,3.6,.,13.9,.,.,.
COc1ccccc1CCn1cnc(-c2ccc(Br)cc2)c1CC(C)C,.,.,.,.,0.4,.,.,.
